Laboratory results taken from paper PMC5520537 (Antiviral research, 2017).
Where two headings read alike, the source gives them in different places.

Assays:
HBV genotype D = assay: HBV replication inhibition assay in HepDES19 cells; type: cell-based, hepatitis B virus; conditions: for EC50: read-out: HBV replication inhibition (EC50), 3 days, plus-polarity DNA strand, average ± SD; for HBV replication inhibition, qualitative screen: 20 μM, plus-polarity DNA
HepDES19 cells [1] = conditions: read-out: Toxicity in HepDES19, LDH (CC50); 72 hours; average ± SD
HIV replication = conditions: read-out: HIV replication inhibition; ref Suchaud et al., 2014; cited from earlier work
HepDES19 cells [2] = conditions: read-out: Toxicity in HepDES19, MTS (CC50); 72 hours; average ± SD
HBV RNaseH [3] = molecular target: T1, HBV RNaseH (Hepatitis B virus genotype D subtype ayw, UniProt P03156); assay: Molecular beacon fluorescence RNaseH cleavage assay; type: biochemical; conditions: for Inhibition of HBV RNaseH, Molecular Beacon cleavage assay: qualitative, 0 to 500 μM compound, 2.1 μg HBV RNaseH; for Inhibition in the molecular beacon assay: 2.1 μg purified HBV RNaseH, 0 to 500 μM
HBV RNaseH [4] = molecular target: T1, HBV RNaseH; conditions: qualitative; previously reported; ref Cai et al., 2014; cited from earlier work
HepDES19 cells [5] = conditions: read-out: Toxicity in HepDES19, NR (CC50); 72 hours; average ± SD
HBV RNaseH [6] = molecular target: T1, HBV RNaseH; assay: Oligonucleotide-directed RNA cleavage assay with purified HBV RNaseH; type: biochemical; conditions: for Inhibition of HBV RNaseH, Oligonucleotide directed cleavage assay: qualitative, compounds at 100, 60 and 20 μM, 16 previously untested compounds
Summary of the method: (§1)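 Enzymes were His-tagged and expressed in E. coli, then nickel-affinity purified. A 32P-labelled RNA annealed to a DNA oligonucleotide was incubated with RNaseH and test compound at 42°C for 90 min. Products were gel-resolved and autoradiographed. Inhibition was scored qualitatively as dose-dependent reduction in substrate degraded.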

huRNaseH1 = molecular target: T2, huRNaseH1 (Homo sapiens, UniProt O60930); assay: Oligonucleotide-directed cleavage assay with purified huRNaseH1; type: biochemical; conditions: 100, 60 and 20 μM
T2 sequence (O60930 1-286): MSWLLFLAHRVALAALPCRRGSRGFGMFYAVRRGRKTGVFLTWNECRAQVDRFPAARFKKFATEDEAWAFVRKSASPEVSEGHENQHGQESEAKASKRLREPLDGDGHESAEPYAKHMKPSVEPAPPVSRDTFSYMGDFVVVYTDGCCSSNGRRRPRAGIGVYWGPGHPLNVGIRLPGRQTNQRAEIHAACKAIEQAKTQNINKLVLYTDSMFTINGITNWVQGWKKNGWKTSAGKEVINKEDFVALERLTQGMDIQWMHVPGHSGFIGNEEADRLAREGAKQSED
Summary of the method: as §1

HBV polymerase = HBV polymerase (Hepatitis B virus genotype D subtype ayw, UniProt P03156); assay: Endogenous polymerase reaction; type: biochemical; conditions: inhibitors at 4X EC50; #138 and #211 at 30 μM; ddTTP […]; 7 hours
HBV polymerase, sequence (P03156 whole entry): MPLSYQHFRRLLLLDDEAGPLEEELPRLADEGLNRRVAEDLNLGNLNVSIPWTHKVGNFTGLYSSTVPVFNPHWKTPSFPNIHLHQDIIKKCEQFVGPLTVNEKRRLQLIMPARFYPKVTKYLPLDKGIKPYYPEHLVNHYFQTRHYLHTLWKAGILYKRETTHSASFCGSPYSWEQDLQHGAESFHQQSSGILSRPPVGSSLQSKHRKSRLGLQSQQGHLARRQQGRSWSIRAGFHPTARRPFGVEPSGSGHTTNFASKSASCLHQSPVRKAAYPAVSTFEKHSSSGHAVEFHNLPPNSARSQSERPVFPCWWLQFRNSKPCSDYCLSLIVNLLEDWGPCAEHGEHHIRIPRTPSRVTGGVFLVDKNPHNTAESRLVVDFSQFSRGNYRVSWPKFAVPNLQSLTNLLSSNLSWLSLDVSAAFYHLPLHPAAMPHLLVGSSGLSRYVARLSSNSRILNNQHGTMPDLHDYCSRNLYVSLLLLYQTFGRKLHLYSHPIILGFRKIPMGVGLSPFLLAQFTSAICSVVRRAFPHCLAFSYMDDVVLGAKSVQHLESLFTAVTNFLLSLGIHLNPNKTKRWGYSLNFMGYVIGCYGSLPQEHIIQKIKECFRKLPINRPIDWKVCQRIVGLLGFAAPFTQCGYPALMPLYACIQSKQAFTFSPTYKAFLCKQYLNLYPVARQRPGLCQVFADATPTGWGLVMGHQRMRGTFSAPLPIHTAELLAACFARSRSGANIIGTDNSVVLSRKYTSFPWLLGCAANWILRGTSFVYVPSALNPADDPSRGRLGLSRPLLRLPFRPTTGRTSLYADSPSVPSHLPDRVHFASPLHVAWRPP

T1 sequence (P03156 671-832): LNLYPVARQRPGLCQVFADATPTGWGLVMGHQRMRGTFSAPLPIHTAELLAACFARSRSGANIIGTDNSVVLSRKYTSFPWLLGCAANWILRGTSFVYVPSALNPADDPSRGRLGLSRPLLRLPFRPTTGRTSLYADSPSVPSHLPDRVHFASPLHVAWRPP

SMILES | CC50 (HepDES19 cells [1]) [µM] | CC50 (HepDES19 cells [2]) [µM] | Inhibition of HBV RNaseH, Molecular Beacon cleavage assay (HBV RNaseH [3]) | Inhibition of HBV RNaseH, Oligonucleotide directed cleavage assay (HBV RNaseH [4]) | CC50 (HepDES19 cells [5]) [µM] | Inhibition of HBV RNaseH, Oligonucleotide directed cleavage assay (HBV RNaseH [6]) | HBV replication inhibition, qualitative screen (HBV genotype D) | other results
O=C(Nc1ccc2c(c1)C(=O)N(O)C(=O)C2C(=O)NCc1ccc(F)cc1)c1ccccc1 (centres unmarked) [Compound 86] | > 100 | 99 ± 2 | − (No inhibition detected at 500 μM) | − (No inhibition detected at 100 μM) | 52 ± 11 |  |  | TI (therapeutic index, CC50(MTS)/EC50) (HBV genotype D): 71; EC50 (HBV genotype D): 1.4 ± 0.3 µM; EC50 (HIV replication): > 21 µM
Nc1cccc(=O)[nH]1 [Compound 206] |  |  |  |  |  | − (No inhibition detected at 100 μM) | − (No inhibition detected at 20 μM) | Inhibition of huRNaseH1 (huRNaseH1): detectably inhibited
Cc1cc(CC(C)CC(C)(C)C)n(O)c(=O)c1.NCCO (centres unmarked) [Compound 191, Piroctone olamine, reference compound] |  |  |  |  |  | − (No inhibition detected at 100 μM) | − (No inhibition detected at 20 μM) | 
Cc1cc(COc2ccc(Oc3ccc(Cl)cc3)cc2)n(O)c(=O)c1 [Compound 211, Rilopirox, reference compound] |  |  | − (No inhibition detected at 500 μM) |  |  | − (No inhibition detected at 100 μM) | − (No inhibition detected at 20 μM) | Effect on 32P incorporation / HBV DNA elongation in EPR (HBV polymerase): None of the HBV inhibitors nor the two negative control compounds (#138 and 211) significantly altered incorporation; HBV replication inhibition / activity (HBV genotype D): inactive; Inhibition in the molecular beacon assay (HBV RNaseH [3]): had no effect on the rate of substrate degradation
O=c1[nH]c(=O)c2ccccc2[nH]1 [Compound 197, Benzoylene urea] |  |  |  |  |  | − (No inhibition detected at 100 μM) | − (No inhibition detected at 20 μM) | 
NN1C(=O)Cc2ccccc2C1=O [Compound 204] |  |  |  |  |  | − (No inhibition detected at 100 μM) | − (No inhibition detected at 20 μM) | HBV replication inhibition / activity (HBV genotype D): inactive; Inhibition of huRNaseH1 (huRNaseH1): detectably inhibited
Oc1nc2ccccc2nc1O [Compound 198, 2,3-dihydroxy-quinoxaline] |  |  |  |  |  | − (No inhibition detected at 100 μM) | − (No inhibition detected at 20 μM) | 
COc1ccc2c(c1)C(=O)N(O)C(=O)C2C(=O)NCc1ccc(F)cc1 (centres unmarked) [Compound 88] | 57 ± 6 | 40 ± 6 | − (No inhibition detected at 500 μM) | − (No inhibition detected at 100 μM) | 26 ± 2 |  |  | TI (therapeutic index, CC50(MTS)/EC50) (HBV genotype D): 16; EC50 (HBV genotype D): 2.5 ± 0.5 µM
O=C1CCC(=O)N1O [Compound 139] |  |  |  | − (No inhibition detected at 100 μM) |  |  | − (No inhibition detected at 20 μM) | HBV replication inhibition / activity (HBV genotype D): inactive
Cc1cn([C@H]2CC[C@@H](COP(=O)(O)OP(=O)(O)OP(=O)(O)O)O2)c(=O)[nH]c1=O [ddTTP] |  |  |  |  |  |  |  | Effect on 32P incorporation / HBV DNA elongation in EPR (HBV polymerase): strongly inhibited
O=C(NCc1ccc(F)cc1)C1C(=O)N(O)C(=O)c2cc(Cl)ccc21 (centres unmarked) [Compound 87] | 52 ± 15 | 37 ± 17 | − (No inhibition detected at 500 μM) | − (No inhibition detected at 100 μM) | 24 ± 1 |  |  | TI (therapeutic index, CC50(MTS)/EC50) (HBV genotype D): 8.2; EC50 (HBV genotype D): 4.5 ± 3.7 µM
Cc1cc(C2CCCCC2)n(O)c(=O)c1 [Compound 41, Ciclopirox, reference compound] |  |  |  | − (No inhibition detected at 100 μM) |  |  | − (No inhibition detected at 20 μM) | 
CC(=Nc1ccccc1N)c1c(C)cc(=O)n(O)c1O [Compound 208] | 12 ± 0.1 | 15 ± 7 | + (Dose-dependent inhibition at ≤500 μM) |  | 13 ± 1 | + (Dose-dependent inhibition at ≤100 μM) |  | Inhibition of RNA cleavage by the HBV RNaseH (HBV RNaseH [6]; 100, 60 and 20 μM): inhibited RNA cleavage; Stability in mouse liver microsomes: stable; Inhibition in the molecular beacon assay (HBV RNaseH [3]): inhibited; Inhibition of huRNaseH1 (huRNaseH1): did not inhibit
